aDG glyco up – alpha-DG glycosylation activation; Pro5-aDG cells, alpha-DG glycosylation AlphaScreen (IIH6); 0% Pro5, 100% B10-LARGE cell signal; activation, % at 10 µM; hit rate 0.22% among 360,000; AID 624168;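 active means activation of at least 8% versus controls, or a plate z-score of at least 8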;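 further: Pro5 are CHO cells carrying HIG-tagged alpha-DG that lacks glycosylation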
ADAM10 inh – ADAM10 inhibition, QFRET primary screen; O14672; recombinant ADAM10, EDANS/DABCYL FRET peptide cleavage, 3 h; inhibition, % at 7 µM; hit rate 0.62% among 370,000;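 active means inhibition above a per-campaign cutoff equal to the mean of compounds falling between control-based bounds plus 3 SD, cut at about 20% in these data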;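 further: 0% = DMSO wells while the 100% control is not disclosed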
V-ATPase pH – regulators of yeast V-ATPase proton transport. S. cerevisiae, pHLuorin cytosolic pH fluorescence. AID 504577. hit rate 0.37% among 350,000. response, % at 10 µM; in the data active means response mostly above about 7.3%, no sharp cut-off; inactive means mostly below about 5.4%; further: actives read high
ADAM17 inh – inhibits human ADAM17; recombinant ADAM17, EDANS/DABCYL FRET peptide cleavage; inhibition, % at 6.95 µM; hit rate 0.83% among 370,000; AID 720648;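 active means inhibition above the mean of compounds lying between control limits plus 3 SD, set per campaign, cut at about 8.5% in these data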;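 further: 0% = DMSO-only wells as the low control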
Target sequence (P78536 215-824 limits assumed): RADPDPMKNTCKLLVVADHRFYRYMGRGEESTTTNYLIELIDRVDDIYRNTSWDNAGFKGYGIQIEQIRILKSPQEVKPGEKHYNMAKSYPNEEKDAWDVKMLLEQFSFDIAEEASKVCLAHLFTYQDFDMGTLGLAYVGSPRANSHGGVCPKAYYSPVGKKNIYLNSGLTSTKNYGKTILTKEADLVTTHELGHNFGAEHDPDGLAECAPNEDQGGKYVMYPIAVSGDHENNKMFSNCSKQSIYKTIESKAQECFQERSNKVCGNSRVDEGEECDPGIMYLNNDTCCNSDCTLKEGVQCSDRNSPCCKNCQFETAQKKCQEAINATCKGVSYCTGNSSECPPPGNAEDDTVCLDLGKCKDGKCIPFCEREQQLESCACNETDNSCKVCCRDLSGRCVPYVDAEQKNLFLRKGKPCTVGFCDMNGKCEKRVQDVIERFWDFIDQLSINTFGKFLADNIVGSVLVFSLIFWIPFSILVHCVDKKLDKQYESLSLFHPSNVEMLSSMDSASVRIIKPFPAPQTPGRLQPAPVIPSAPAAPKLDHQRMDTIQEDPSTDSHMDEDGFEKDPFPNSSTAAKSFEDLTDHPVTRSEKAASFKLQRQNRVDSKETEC
MPTP inh – blocks calcium-induced mitochondrial swelling; isolated mouse mitochondria, Ca2+ swelling absorbance, 30 min; inhibition, % at 10 µM; hit rate 1.4% among 360,000; AID 602449;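 active means inhibition of 50% or more, scaled per plate between neutral and stimulator controls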;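 further: 0% = DMSO wells given calcium and 100% = 1 mM EGTA wells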
Hep lipid drop – modulators of hepatic lipid droplet formation | AML12 mouse hepatocytes, oleate lipid droplets, BODIPY imaging | inhibition, % at 6.5 µM | hit rate 0.4% among 240,000 | AID 1656;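 active means lipid droplet intensity inhibited by at least 50%, with more than 500 cells counted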
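Technique: fluorescence imaging, 20x objective, two fields per well / Assay system: AML12 hepatocytes (mouse) / Measure: % inhibition of lipid droplet signal / Doses: 6.5 µM single-point dosing / Incubation: overnight exposure / Reagent: 100 µM oleic acid challenge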
Lipid drop inh – hepatic lipid droplet formation inhibition, confirmed; inhibition, % at 5.2 µM; hit rate 65% among 870; AML12 mouse hepatocytes, BODIPY lipid droplet imaging; droplets induced with 100 µM oleic acid; AID 463183; shares compounds with Hep lipid drop;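 active means inhibition of lipid droplet metric at least 50%, with more than 300 cells in each of four replicates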;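 further: plate controls were DMSO with oleic acid for no effect and 5 µM Triacsin-C for full effect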
AML12 tox img – counter-screen for cytotoxicity in AML12 mouse hepatocytes. shares compounds with Hep lipid drop. DAPI nuclear morphology cytotoxicity imaging; active compounds read high; cells fed 100 µM oleate overnight. z-score at 5 µM. hit rate 3% among 870. AID 463200; in the data active means z-score above about 6.3;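 further: compound exposure lasted overnight at 37 °C before fixation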
VATPase regulator – regulators of yeast V-ATPase proton transport; shares compounds with V-ATPase pH; S. cerevisiae pHLuorin cytosolic pH; response, % at 10 µM; hit rate 2% among 980; AID 602197; in the data active means response above about 24%;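 further: plate controls were vehicle wells for no effect and positive control wells for full effect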
MPTP counter – membrane potential counter-screen of mitochondrial pore inhibitors | isolated mitochondria, Rhodamine 123 fluorescence | AID 624504 | inhibition, % at 10 µM | hit rate 78% among 5,000 | shares compounds with MPTP inh; in the data active means inhibition above about 22%;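 further: 0% = DMSO vehicle and 100% = positive control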
MPTP swell DR – MPTP inhibition, dose response swelling confirmation | shares compounds with MPTP inh | isolated mitochondria swelling, absorbance | IC50, µM | hit rate 58% among 780 | AID 651561; in the data active means IC50 below about 20 µM
MPTP counter DR – active in counter-screen for permeability transition pore inhibitors. isolated mitochondria counterscreen, fluorescence read-out. hit rate 49% among 780. AID 651564. shares compounds with MPTP inh. IC50, µM; in the data active means IC50 below about 80 µM
Starred values were filed as active, the others as inactive; x = not tested or not shown; ! = not confirmed by another sample. Hits are enriched below; roughly 3.1% of the tested compounds scored in any of these assays.

SMILES	aDG glyco up	ADAM10 inh	V-ATPase pH	ADAM17 inh	MPTP inh	Hep lipid drop	VATPase regulator	others
CCCCC1(CCCC)C(=O)NC(=Nc2cccc(C)c2)NC1=O	0	0	2	0	92*	x	x	MPTP counter=93*
Cc1ccc2nc(-c3ccc(CN4CCC(n5nnc6ccccc65)CC4)cc3)c(-c3ccccc3)nc2c1	x	-219	x	-54	x	x	x
O=C(CNC(=O)OCc1ccccc1)NC(Cc1ccccc1)P(=O)(Oc1ccccc1)Oc1ccccc1 (stereo not given)	x	12	x	4	x	x	x
O=C(NCCN1CCC2(CC1)C(=O)NCN2c1ccccc1)c1cc(C(F)(F)F)ccc1C(F)(F)F	x	-1	x	-1	x	x	x
CC12CCC(=O)C=C1CCC1C2CCC2(C)C1CCC2(O)CC#N (stereo not given)	0	-2	12*	-4	-2	x	3
CN1OC[C@@H]2CN3C4(C[C@@H]21)c1ccccc1C3(c1ccccc1)c1ccccc14	x	-62	x	-16	x	x	x
Cc1cc(/C=C2\C(=O)NC(=O)N(c3ccc(Br)cc3)C2=O)c(C)n1-c1cc(C(=O)O)cc(C(=O)O)c1	0	-16	3	-9	-1	1	x
O=C(NCCN1CCC2(CC1)C(=O)NCN2c1ccccc1)c1ccc(F)cc1F	x	-1	x	1	x	x	x
Cc1cc(C(=O)C[N+]23CCN(CC2)CC3)c(C)n1-c1ccc(Br)cc1	0	-5	9.2*	-2	-1	0	0
O=C(NC1CCCCC1)N1Cc2ccc(Br)cc2-n2nncc2C1	x	-13	x	-5	x	x	x
Cc1ccc(-n2c(O)c(/C=C/C=Nc3ccccc3)c(=O)[nH]c2=O)cc1	0	-3	85*	-2	-3	28	-16
O=C(Nc1ccc(Cl)cc1)Nc1nccs1	0	6	-3	0	86*	x	x	MPTP counter=89*
Cc1ccc(N2Cc3ccccc3-n3nncc3C2)cc1	x	-5	x	3	x	x	x
Cc1cccc2nc(-c3ccccc3)c(-c3ccc(CN4CCC(n5c(=O)[nH]c6cc(Cl)ccc65)CC4)cc3)nc12	x	-81	x	-16	x	x	x
Brc1csc(N2CCNCC2)n1	x	-8	x	-7	x	x	x
CO[C@H]([C@H](C)/C=C/N(C)C=O)[C@@H](C)C(=O)CC[C@H](C)[C@H](O)[C@H](C)[C@H]1OC(=O)/C=C/C(C)=C/[C@H](O)[C@H](OC)C[C@@H]2C=CC[C@@H](C[C@H](OC)[C@@H](CO)[C@@H](OC)C[C@@H](OC)[C@@H]1C)O2	x	5	x	-1	x	x	x
CCC(=Nc1cccc(C(F)(F)F)c1)c1c(O)n(C)c(=O)n(C)c1=O	0	-2	5	1	80*	12	x	MPTP counter=1;MPTP swell DR=9*;MPTP counter DR=14*
COc1ccc(-n2nnnc2C(c2ccccc2)N2CCC3(CC2)C(=O)NCN3c2ccccc2)cc1 (stereo not given)	0	4	x	5	0	x	x
COC(=O)C(O)(c1ccc(NC(=S)NC(=O)c2ccc(Cl)cc2Cl)cc1)C(F)(F)F (stereo not given)	0	16	2	7	6	1	x
Cc1ccc(C2(O)CCN3CCCCC32)cc1 (stereo not given)	0	10	12*	0	-1	x	0
Nc1cc(Cl)c2nonc2c1[N+](=O)[O-]	-1	3	-2	-4	4	113*	x	Lipid drop inh=-21;AML12 tox img=2.5
O=C(NC(Cc1ccccc1)P(=O)(O)Oc1ccccc1)OCc1ccccc1 (stereo not given)	x	0	x	-1	x	x	x
CC(=O)Nc1cc(C(=O)N2CCC3(CC2)OCCO3)ccc1S(=O)(=O)c1ccc(C)cc1	0	3	1	3	0	x	x
Clc1cc(Cl)cc(CN2Cc3cc(Br)ccc3-n3nncc3C2)c1	x	3	x	4	x	x	x
COc1cc(OC)c(OC)cc1/C=C1/C(=O)NC(=O)N(Cc2ccccc2)C1=O	0	-38	3	-7	60*	14	x	MPTP counter=37*
SMILES	aDG glyco up	ADAM10 inh	V-ATPase pH	ADAM17 inh	MPTP inh	Hep lipid drop	VATPase regulator	others
O=C(NCCN1CCC2(CC1)C(=O)NCN2c1ccccc1)c1ccccc1C(F)(F)F	x	-8	x	-2	x	x	x
Cc1ccccc1CCC[C@H](CC1CCCCC1)CN(C)C(=O)Oc1ccccc1	x	-3	x	-6	x	x	x
CC(=O)Nc1cc(C(=O)N2CCC3(CC2)OCCO3)ccc1S(=O)(=O)c1ccc(Cl)cc1	0	0	8.8*	-1	-2	2	7
Oc1c(Cl)c(Cl)c(Cl)c(Cl)c1Cl	0	12	-3	0	73*	x	x	MPTP counter=88*
CCN(CC)c1ccc(N=Cc2c(O)n(Cc3ccccc3)c(=O)[nH]c2=O)cc1	0	-8	46*!	-3	4	18	-41
[N-]=[N+]=NCCN1CCC(O)CCC1=O (stereo not given)	0	-3	26*	-3	0	x	-1
CCOC(=O)C1C2c3ccccc3O[C@@]1(C)N=C1SCC(=O)N12 (stereo not given in full)	0	4	-3	-2	0	x	x
COCCNCCOc1ccc(C(C)(C)c2ccccc2)cc1	2	-1	12*	-2	78*	28	-2	MPTP counter=-9;MPTP swell DR=7.7*;MPTP counter DR=>80
O=C(Nc1ccccc1)c1c(O)[nH]c(=S)[nH]c1=O	0	5	13*	-2	0	x	-1
Cc1cc(O)c2c(c1)C(=O)C13C(=C2O)C(=O)[C@H]2[C@@H](O)[C@@H]1[C@H]1[C@H](O)[C@@H]3C(=O)C3=C(O)c4c(O)cc(C)cc4C(=O)C312 (stereo not given in full)	0	x	-3	x	87*	x	x	MPTP counter=-60
O=C1NC(=O)N(c2ccccc2)C(=O)/C1=C/c1ccc(Sc2ccccc2)o1	0	x	-1	x	51*	-3	x	MPTP counter=43*
COc1c(C)cc(C(=O)C2CCCN(Cc3cccc(C)n3)C2)cc1C (stereo not given)	0	4	9.2*	0	-1	-35	-6

Screens from PubChem BioAssay.
